# From PubChem
# H9c2 protect = modulators protecting cardiomyocytes from myocardial damage. AID 588492. 0.63% of 360,000 active. protection from H2O2 cell death, % at 20 µM. H9c2 cardiomyocytes, H2O2 injury protection, ATPLite, 2 h;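 active = compounds giving at least 50% protection of heart cells from peroxide-induced death in the single-dose screen, raw or plate-pattern-corrected value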;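 note: 0% = DMSO wells with peroxide and 100% = DMSO wells without peroxide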
# CRFR2-BP antag = blocks CRF-induced signaling of the CRF-BP/CRF-R2 complex; AID 588475; inhibition, % at 11.8 µM; 0.59% of 350,000 active; HEK293 CRF-R2/CRF-BP, CRF-induced calcium fluorescence;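 active = inhibition of the ligand-induced calcium signal above about 50% at the single tested concentration, limit read from the data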
# hiPSC survival = increases survival of single human iPS cells; hiPSC single-cell survival, ATPlite luminescence; 100% = ROCK inhibitor wells, 0% = DMSO; survival enhancement, % at 20 µM; 0.044% of 360,000 active; in the data active = survival enhancement above about 18%;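 note: cells exposed to compounds for 16 hours before the ATP read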
# beta cell repl = induces beta-cell replication in MIN6 cells | MIN6 cells proliferation, ATPlite luminescence, 48 h; cells starved in 0.2% serum; 100% = growth in 10% serum | proliferation, % at 10 µM | 0.29% of 330,000 active;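 active = compounds whose signal lies at least 3.5 SD above the mean of all wells on their plate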;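 note: 0% = DMSO-treated cells in low-serum medium and 100% = 10% serum control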
# CRFBP-R2 agonist = CRF-BP/CRF-R2 complex agonism; HEK293 CRF-R2/CRF-BP, calcium dye fluorescence (FLIPR); percent of saturating CRF peptide response; activation, % at 13.2 µM; 0.46% of 350,000 active;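 active = activation of at least 50%, plus an integration ratio under a set limit after plate pattern correction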;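 note: plate controls were neutral control wells without compound for no effect and CRF at EC100 for full effect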
# UCH37 DUB inh = inhibitors of human deubiquitinating enzyme UCH37 | purified proteasome/UCH37, Ub-AMC cleavage fluorescence | 0.33% of 330,000 active | inhibition, % (test concentration not listed) | AID 588478 | Q9Y5K5;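 active = mean inhibition over replicate wells above about 20%, limit read from the data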;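 note: 0% = compound-free wells with enzyme and 100% = wells lacking proteasome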
# Target sequence (Q9Y5K5 whole entry, looked up): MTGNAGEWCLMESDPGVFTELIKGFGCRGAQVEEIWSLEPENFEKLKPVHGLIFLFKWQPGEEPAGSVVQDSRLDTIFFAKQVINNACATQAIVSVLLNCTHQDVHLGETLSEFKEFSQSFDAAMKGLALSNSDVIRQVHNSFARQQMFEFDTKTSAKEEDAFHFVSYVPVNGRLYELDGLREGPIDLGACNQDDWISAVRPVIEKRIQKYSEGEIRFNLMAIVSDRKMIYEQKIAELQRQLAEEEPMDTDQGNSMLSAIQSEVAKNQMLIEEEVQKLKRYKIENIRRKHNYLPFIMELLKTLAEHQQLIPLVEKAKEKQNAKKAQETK
#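 Material: human UCH37 enzyme supplied as purified proteasome complex. Measure: % inhibition of Ub-AMC cleavage fluorescence. Medium: pH 7.4 Tris-HCl (50 mM) with ovalbumin, ATP-MgCl2, DTT. Times: 30 min preincubation with enzyme, 25 min cleavage at room temperature. Detection: AMC fluorescence intensity at 355/460 nm.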
# Active calls of the source: *; . = not tested or not shown. In the library only some 2.1% were active in any assay of this set; here they are far more common.
SMILES,H9c2 protect,CRFR2-BP antag,hiPSC survival,beta cell repl,CRFBP-R2 agonist,UCH37 DUB inh
Cc1ccc(C(=O)Nc2ccc(Cl)cn2)cc1S(=O)(=O)N1CCOCC1,1.3,-14.4,-0.5,-2.7,0.1,2.6
O=C(NC(CO)(CO)CO)c1coc(=O)c(Br)c1,-5.1,8.2,-0.4,-3.9,-1.0,7.4
O=C(CCc1nc2ccccc2c(=O)[nH]1)NCc1ccco1,76.0*,-4.7,4.8,-3.2,-0.7,1.9
CCC(=NNC(=O)c1ccc(Br)cc1)c1ccccc1,.,.,.,.,.,4.6
COc1cc(C=Nn2c(-c3n[nH]c4c3CCC4)n[nH]c2=S)ccc1O,.,.,.,.,.,4.4
Cc1ccc2c(nc3s/c(=C\c4ccc(-c5ccccc5C(=O)O)o4)c(=O)n32)c1C,-5.6,-76.7,-0.3,-2.7,126.3*,.
COC(=O)c1ccc(-c2n[nH]c(=O)c3ccccc23)cc1,1.2,-9.8,-0.3,3.3,-0.2,-1.7
NC(=O)C[n+]1ccc(C=NO)cc1,.,.,.,.,.,7.4
O=C(NN=Cc1ccco1)c1cc(C2CC2)nc2ccccc12,.,.,.,.,.,0.5
C/C(=N\NC(=O)C1CC1)c1ccccc1Br,-1.2,6.4,0.2,-0.3,0.6,.
O=C1C=C(c2ccccc2)C[C@@H](c2ccc(Cl)cc2)C1,3.3,-0.8,2.0,-1.2,4.0,4.2
COc1ccccc1OCCSc1nc2ccccc2c(=O)[nH]1,66.3*,-7.5,-1.2,-0.8,0.4,-1.0
S=C1NCCc2ccccc2C1c1ccccc1 (stereo not drawn),-15.2,6.9,-2.8,0.6,-0.2,4.8
O=C1CNc2ccc(C(=O)N3CCN(c4ccccn4)CC3)cc2N1,6.9,10.4,-0.3,-2.8,-1.7,1.1
COc1ccc(S(=O)(=O)N2CCN(C(=O)c3ccc4ccccc4n3)CC2)cc1,-2.1,7.9,0.0,0.0,0.6,-0.8
CC(=O)Nc1cc(-c2ccc(N3CCN(C)CC3)cc2)cn2c(-c3cccc(C(C)=O)c3)cnc12,4.4,.,-4.5,.,.,.
Cn1ccsc1=NC(=O)Nc1cccc(Cl)c1,.,.,.,.,.,3.5
COc1cc(/C=C2\SC(=Nc3ccccc3)NC2=O)cc(Cl)c1O,-1.5,-158.8,0.2,-5.4,212.6*,9.2
COc1ccc(NC(=O)c2cc3c(=O)n(C)c4ccccc4c3n2C)cc1OC,50.0*,-33.6,-3.4,-0.2,-3.8,3.3
O=C(NCC(=O)N(Cc1cccs1)C(C(=O)NC1CCCCC1)c1ccncc1)c1ccco1 (stereo not drawn),3.1,-3.7,-0.7,2.6,-0.2,1.9
Cc1ccc(NS(=O)(=O)c2ccc(C(=O)N3CC(C)OC(C)C3)cc2)cc1 (stereo not drawn),-7.2,-28.6,-0.1,0.8,82.6*,5.1
Cc1ccc(NS(=O)(=O)c2ccc(C(=O)NNC(=O)c3ccccc3O)cc2)cc1,63.6*,-22.0,-0.1,-6.5,1.0,4.2
c1ccc(-c2cnn3c(-c4ccccc4)c(-c4ccccc4)nc3n2)cc1,-1.4,-202.3,0.6,.,219.5*,-5.6
CCOC(=O)C1CCN(c2cc3c(cc2NC(=O)c2cc(OC)ccc2Br)n(C)c(=O)n3C)CC1,39.2,71.7*,-0.4,-3.9,-6.4,4.3
CN(C)c1cc(NN=Cc2ccccc2C(F)(F)F)nc(N(C)C)n1,.,.,.,.,.,-9.4
SMILES,H9c2 protect,CRFR2-BP antag,hiPSC survival,beta cell repl,CRFBP-R2 agonist,UCH37 DUB inh
COC(=O)Cc1n[nH]c(=O)c2ccccc12,59.2*,-6.5,3.9,-1.8,-0.1,5.7
CCN(CC)S(=O)(=O)c1ccc(N/N=C/c2ccc(O)cc2O)nc1,78.4*,-14.8,-0.9,0.0,0.7,.
CC(C)c1cc(NC(=O)c2ccccc2)cc(C(C)C)c1O,7.5,82.4*,-0.4,-3.9,-2.8,-1.4
CC(C)(C)c1ccc(OCC(=O)NCc2ccco2)cc1,0.7,-6.6,-1.6,-3.9,-3.0,2.2
COc1ccccc1C=NNc1cn[nH]c(=O)c1Cl,.,.,.,.,.,3.4
CNC(=S)N1CCN(CCNC2=CC(=O)CC(C)(C)C2)CC1,3.4,14.9,-0.7,0.6,-2.8,-0.2
COc1ccc(-c2nc3scc(-c4ccc(OC)c(OC)c4)c3c(=O)o2)cc1,-2.0,56.9*,0.9,-4.0,-0.6,-29.4
O=C(CNC(=O)c1cccs1)NN=Cc1ccco1,.,.,.,.,.,-2.3
ON=C1CCCc2oc3c(c21)CCCC3,.,.,.,.,.,4.1
Cc1ccccc1C=Nn1c(-c2ccccn2)n[nH]c1=S,.,.,.,.,.,1.8
Cc1ccc(OCC(=O)NCc2n[nH]c(=O)c3ccccc23)cc1,70.6*,6.8,-0.3,1.4,0.1,2.4
CCN(CC)S(=O)(=O)c1cccc(C(=O)N/N=C/c2ccccn2)c1,51.2*,2.4,0.1,-0.6,1.6,.
O=C(NN=C/C=C/c1ccc2c(c1)OCO2)C1COc2ccccc2O1 (stereo not drawn),.,.,.,.,.,-9.2
Cc1ccc(NC(=O)c2nc[nH]c2C(=O)NCCCCCCNC(=O)c2[nH]cnc2C(=O)Nc2ccc(C)cc2)cc1,81.3*,-2.9,-1.3,-6.1,-0.4,1.1
COc1ccc(C(=O)NC(=S)NNC(=O)c2ccccc2O)cc1,26.0,2.7,0.1,-2.7,58.7*,1.6
CN(CC(=O)Nc1ccc(Cl)cc1)C(=O)CNC(=O)c1cccs1,8.2,-9.1,-0.4,4.0,0.1,0.2
COc1cccc2c(SCC(=O)N/N=C/c3ccc(O)c(O)c3)cc(C)nc12,67.4*,28.6,-1.1,.,-3.2,.
COc1ccccc1C/C(N)=N/OC(=O)COc1ccc(C)cc1C,-4.1,54.0*,4.2,1.5,-2.3,-1.0
COc1ccc(-c2cc(C(=O)O)nc3ccc4ccccc4c23)cc1OC,-19.7,58.0*,-0.7,-1.9,-1.1,-61.8
O=S(=O)(NC1CCCCC1N1CCN(c2ccccc2F)CC1)c1ccc(Cl)cc1 (stereo not drawn),-11.0,-65.7,-0.4,-7.2,93.5*,3.7
CCOc1ccc(NS(=O)(=O)c2ccc(C(=O)N3CCCC(C)C3)cc2)cc1 (stereo not drawn),-24.1,-26.2,-0.6,-3.5,54.9*,-1.2
